In article PMC11492202 (RSC Advances, 2024):

Experiments:
Escherichia coli = experiment: Antibacterial disc diffusion assay; assay type: cell-based; conditions: 37 °C, 24 hours
Summary of the method: (§1)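 Organisms grown overnight in nutrient broth, adjusted to 0.5 McFarland turbidity and spread evenly on Mueller-Hinton agar with sterile cotton brushes. Sterile 4 mm paper discs were impregnated with test compound and placed on the inoculated plates. Rifampin served as the positive control and DMSO as the negative control. Plates were incubated at 37 °C for 24 h, and inhibition zones were measured in mm.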

α-amylase = experiment: In vitro α-amylase inhibition assay; assay type: biochemical; conditions: read-out: α-Amylase inhibition IC50 ± SEM; starch substrate, pH 6.9
Bacillus subtilis = experiment: Antibacterial disc diffusion assay; assay type: cell-based; conditions: 37 °C, 24 hours
Summary of the method: as §1

Proteinase K = Proteinase K (Parengyodontium album, UniProt P06873); experiment: In vitro proteinase K inhibition assay; assay type: biochemical, Tritirachium album Limber
Sequence of Proteinase K (P06873 106-384): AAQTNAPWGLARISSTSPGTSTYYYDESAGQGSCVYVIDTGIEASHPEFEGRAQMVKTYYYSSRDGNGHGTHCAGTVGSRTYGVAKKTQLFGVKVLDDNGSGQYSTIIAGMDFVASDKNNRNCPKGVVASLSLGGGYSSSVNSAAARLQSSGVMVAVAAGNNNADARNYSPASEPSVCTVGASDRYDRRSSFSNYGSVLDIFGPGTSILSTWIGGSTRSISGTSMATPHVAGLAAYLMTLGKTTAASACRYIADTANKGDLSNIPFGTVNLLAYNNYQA

Structure (SMILES) | IC50 (α-amylase) [µM] | IC50 (Proteinase K) [µM] | Antibacterial zone of inhibition (Escherichia coli) [mm] | Antibacterial zone of inhibition (Bacillus subtilis) [mm]
O=C(NC(=S)Nc1nc(-c2ccccc2)cc(-c2ccc(Br)cc2)n1)c1ccccc1 [6a, N-((4-(4-Bromophenyl)-6-phenylpyrimidin-2-yl)carbamothioyl) benzamide] | 1.676 ± 0.014 |  | 7 | 8
COc1ccc(C(=O)NC(=S)Nc2nc(-c3ccccc3)cc(-c3ccc(Cl)cc3)n2)cc1OC [6b, N-((4-(4-Chlorophenyl)-6-phenylpyrimidin-2-yl)carbamothioyl)-3,4-dimethoxybenzamide] | 1.612 ± 0.004 | 1.81 ± 0.086 | 6 | 9
Cc1ccc(-c2cc(-c3ccccc3)nc(NC(=S)NC(=O)c3ccccc3)n2)cc1 [6c, N-((4-Phenyl-6-(p-tolyl)pyrimidin-2-yl)carbamothioyl)benzamide] | 1.55 ± 0.024 | 1.83 ± 0.062 | 7 | 8
Cc1ccc(-c2cc(-c3ccc(F)cc3)nc(NC(=S)NC(=O)c3ccccc3)n2)cc1 [6d, N-((4-(4-Fluorophenyl)-6-(p-tolyl)pyrimidin-2-yl)carbamothioyl)benzamide] | 1.55 ± 0.023 |  | 8 | 9
CO[C@H]1/C=C/O[C@@]2(C)Oc3c(C)c(O)c4c(O)c(c(/C=N/N5CCN(C)CC5)c(O)c4c3C2=O)NC(=O)/C(C)=C\C=C\[C@H](C)[C@H](O)[C@@H](C)[C@@H](O)[C@@H](C)[C@H](OC(C)=O)[C@@H]1C [Rifampin, reference compound] |  |  | 17 | 26

The next lines start with results.

IC50 (α-amylase) [µM] | IC50 (Proteinase K) [µM] | Structure (SMILES) | Antibacterial zone of inhibition (Escherichia coli) [mm] | Antibacterial zone of inhibition (Bacillus subtilis) [mm]
1.662 ± 0.01 |  | O=C(NC(=S)Nc1nc(-c2ccccc2)cc(-c2ccc(F)cc2)n1)c1ccccc1 [6e, N-((4-(4-Fluorophenyl)-6-phenylpyrimidin-2-yl)carbamothioyl)benzamide] | 6 | 7
1.664 ± 0.01 | 1.79 ± 0.08 | Cc1ccccc1C(=O)NC(=S)Nc1nc(-c2ccccc2)cc(-c2ccc(Cl)cc2)n1 [6f, N-((4-(4-Chlorophenyl)-6-phenylpyrimidin-2-yl)carbamothioyl)-2 methylbenzamide] | 7 | 6
1.601 ± 0.008 |  | O=C(NC(=S)Nc1nc(-c2ccccc2)cc(-c2ccc(Cl)cc2)n1)c1cccc2ccccc12 [6h, N-((4-(4-Chlorophenyl)-6-phenylpyrimidin-2-yl)carbamothioyl)-1-naphthamide] | 6 | 8
1.52 ± 0.034 |  | O=C(NC(=S)Nc1nc(-c2ccccc2)cc(-c2ccc(Cl)cc2)n1)C1CCCCC1 [6i, N-((4-(4-Chlorophenyl)-6-phenylpyrimidin-2-yl)carbamothioyl) cyclohexane carboxamide] | 7 | 11
1.48 ± 0.051 |  | Cc1ccc(C(=O)NC(=S)Nc2nc(-c3ccccc3)cc(-c3ccc(Cl)cc3)n2)cc1 [6j, N-((4-(4-Chlorophenyl)-6-phenylpyrimidin-2-yl)carbamothioyl)-4-methylbenzamide] | 6 | 7
